Molecules are shown by their SMILES.

The test system of assay [1] is rhinovirus A1B. As to the kind of experiment: (§1) Compound was tested for its inhibitory concentration against rhinovirus 1B through plaque-inhibition assay at 50 ug/disk using monolayers of M-HeLa cells. The settings on record: Rhinovirus A. Type of assay: functional, organism-based, rhinovirus type 1b. Summed up: (§2)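 The 50% inhibitory concentration against rhinovirus serotype 1B was measured in M-HeLa cells, with plaque-reduction run as described previously. 4',6-Dichloroflavan was run alongside as the reference.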

Assay [2] relates to rhinovirus A1B. As to the kind of experiment: Compound at 40 uM was tested for its percentage inhibitory concentration against rhinovirus 1B through plaque-inhibition assay at 50 ug/disk using monolayers of M-HeLa cells. Type of assay: functional, rhinovirus type 1b.
Assay [3] relates to rhinovirus A1B. The description is as §1. It is filed as functional, rhinovirus type 1b. The settings on record: Rhinovirus A. The method, boiled down: as §2
The subject of assay [4] is rhinovirus A1B. As to the kind of experiment: Compound at 8 uM was tested for its percentage inhibitory concentration against rhinovirus 1B through plaque-inhibition assay at 50 ug/disk using monolayers of M-HeLa cells. Type of assay: functional, rhinovirus type 1b.
Assay [5] concerns rhinovirus A1B. As to the kind of experiment: Compound was tested for its percentage inhibitory concentration through plaque-inhibition assay at 50 microg per disk using monolayers of M-HeLa cells. It is filed as functional, rhinovirus type 1b. The following applies: Rhinovirus A.

By IC50 is commonly meant the point on the concentration scale where inhibition reaches its midpoint. `CNc1nc2c(N(C)C)nc(C(F)(F)F)nc2n1Cc1ccc(C)cc1` had an IC50 in assay [1] of 2900 nM. What is called Inhibition is the drop in the measured response relative to a control, in per cent. With `CC(=O)Nc1nc2c(N(C)C)nc(C(F)(F)F)nc2n1Cc1ccc(C)cc1`, the Inhibition in assay [2] is listed as 22%. `Cc1ccc(Cn2c(S(C)(=O)=O)nc3c(N(C)C)nc(C(F)(F)F)nc32)cc1` had an Inhibition in assay [2] of 37%. Regarding `Cc1ccc(Cn2c(N)nc3c(N(C)C)nc(C(F)(F)F)nc32)cc1`, the midpoint of inhibition in assay [1], the IC50, lay at 360 nM. Molecule `Cc1ccc(Cn2c(Br)nc3c(N(C)C)nc(C(F)(F)F)nc32)cc1` yielded an IC50 in assay [1] of 1400 nM. By inhibition is commonly meant the percentage by which the read-out fell short of the control. Low readings indicate little suppression, high ones strong suppression. In the case of `CSc1nc2c(N(C)C)nc(C(F)(F)F)nc2n1Cc1ccc(C)cc1`, the inhibition at 50 µg/disc in assay [3] was found to be 15%. For the molecule `Cc1ccc(Cn2c(S)nc3c(N(C)C)nc(C(F)(F)F)nc32)cc1`, in assay [1], the IC50 is 20000 nM. In turn, `Cc1ccc(Cn2c([S+](C)[O-])nc3c(N(C)C)nc(C(F)(F)F)nc32)cc1` (stereo not given) displayed an Inhibition in assay [2] of 27%. Regarding `Cc1ccc(Cn2c(NCCO)nc3c(N(C)C)nc(C(F)(F)F)nc32)cc1`, half-maximal inhibition in assay [1] (IC50) was put at 8600 nM.

As for `Cc1ccc(Cn2c(N(C)C)nc3c(N(C)C)nc(C(F)(F)F)nc32)cc1`, in assay [4], the Inhibition was 40%. For `Cc1ccc(Cn2c(SCc3ccccc3)nc3c(N(C)C)nc(C(F)(F)F)nc32)cc1`, the inhibition at 50 µg/disc in assay [5] turned out to be 25%. `Cc1ccc(Cn2c(=O)n(C)c3c(N(C)C)nc(C(F)(F)F)nc32)cc1` displayed an IC50 in assay [1] of 15000 nM. On to `Cc1ccc(Cn2c(O)nc3c(N(C)C)nc(C(F)(F)F)nc32)cc1`, for which, in assay [2], the Inhibition came to 25%.

In assay [1], `Cc1ccc(Cn2cnc3c(N(C)C)nc(C(F)(F)F)nc32)cc1` came in with an IC50 of 30 nM. In assay [2], `Cc1ccc(Cn2c(NCc3ccccc3)nc3c(N(C)C)nc(C(F)(F)F)nc32)cc1` came in with an Inhibition of 20%.

The values are drawn from ChEMBL document CHEMBL1125834, “Synthesis and antirhinovirus activity of 8-substituted analogues of 6-(dimethylamino)-9-(4-methylbenzyl)-2-(trifluoromethyl)-9H-purine” (J Med Chem, 1991).
